Experimental data taken from ChEMBL document CHEMBL5247673, “Discovery of Small Molecules Targeting the Frameshifting Element RNA in SARS-CoV-2 Viral Genome” (ACS Med Chem Lett, 2023).
Calls of active or inactive are those of the source. The calls are words filed in the database; no cut-off is given here.

Legend:
[1] = system: Severe acute respiratory syndrome coronavirus 2; test: Binding affinity to 5'-CY5-labelled SARS-CoV-2 frameshift element RNA by SPR analysis
Summary of the method: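 Single-concentration SPR at 100 μM compound over immobilized FSE RNA, with the lead compound as positive control.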

[2] = system: Severe acute respiratory syndrome coronavirus 2; test: Binding affinity to 5'-CY5-labelled SARS-CoV-2 frameshift element RNA by MST analysis
Summary of the method: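 Single-concentration MST screen against 5′-Cy5-labelled FSE RNA at 100 μM compound. A hit required an MST shift greater than 3SD of the DMSO signal, with the lead compound as positive control.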

Reticulocyte [3] = test: Binding affinity to wild-type SARS-CoV-2 frameshift element RNA pseudoknot sequence transfected with Renilla/Firefly luciferase in rabbit reticulocyte lysate assessed as frameshifting by measuring ratio of renilla/firefly luminescence by dual-luciferase reporter assay; type: subcellular; details: Severe acute respiratory syndrome coronavirus 2
Summary of the method: (§1)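 In vitro frameshifting reporter with the SARS-CoV-2 or RSV pseudoknot placed between Renilla (0 frame) and firefly (−1 frame) luciferases. Frameshifting was the luminescence ratio. Frameshifting and translation were normalized to WT plus DMSO. Controls were a 5′ stop codon, a 3′ stop codon and a same-frame construct. Data are mean ± SD, n = 3.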

Reticulocyte [4] = test: Binding affinity to wild-type Rous sarcoma virus frameshift element RNA pseudoknot sequence transfected with Renilla/Firefly luciferase in rabbit reticulocyte lysate assessed as reduction in frameshifting by dual-luciferase reporter assay relative to control; type: subcellular; set-up: scale not given: the % may be the effect or the level left; summary of the method: as §1
MCF7 [5] = test: Cytotoxicity against human MCF7 cells assessed as reduction in cell viability upto 100 uM measured after 48 hrs by Cell-titer Glo luminescent assay; type: toxicity, cell-based; details: mcf7, 48 h
Summary of the method: (§2)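 MCF-7 cell viability after 48 h compound exposure.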

Reticulocyte [6] = test: Binding affinity to wild-type Rous sarcoma virus frameshift element RNA pseudoknot sequence transfected with Renilla/Firefly luciferase in rabbit reticulocyte lysate assessed as frameshifting by measuring ratio of renilla/firefly luminescence by dual-luciferase reporter assay; type: subcellular; summary of the method: as §1
Reticulocyte [7] = test: Binding affinity to wild-type SARS-CoV-2 frameshift element RNA pseudoknot sequence transfected with Renilla/Firefly luciferase in rabbit reticulocyte lysate assessed as translation by measuring ratio of renilla luminescence by dual-luciferase reporter assay; type: subcellular; details: Severe acute respiratory syndrome coronavirus 2; summary of the method: as §1
Reticulocyte [8] = test: Binding affinity to wild-type SARS-CoV-2 frameshift element RNA pseudoknot sequence transfected with Renilla/Firefly luciferase in rabbit reticulocyte lysate assessed as reduction in frameshifting by dual-luciferase reporter assay relative to control; type: subcellular; set-up: scale not given: the % may be the effect or the level left; details: Severe acute respiratory syndrome coronavirus 2; summary of the method: as §1
Reticulocyte [9] = test: Binding affinity to wild-type Rous sarcoma virus frameshift element RNA pseudoknot sequence transfected with Renilla/Firefly luciferase in rabbit reticulocyte lysate assessed as inhibition of translation by dual-luciferase reporter assay relative to control; type: subcellular; details: concentration not given here; summary of the method: as §1
Reticulocyte [10] = test: Binding affinity to wild-type Rous sarcoma virus frameshift element RNA pseudoknot sequence transfected with Renilla/Firefly luciferase in rabbit reticulocyte lysate assessed as translation by measuring ratio of renilla luminescence by dual-luciferase reporter assay; type: subcellular; summary of the method: as §1
[11] = system: Severe acute respiratory syndrome coronavirus 2; test: Binding affinity to SARS-CoV-2 frameshift element RNA assessed as thermal stability by measuring change in melting temperature of RNA by circular dichroism analysis
Summary of the method: (§3)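 FSE RNA thermal melt with compound at 150 or 500 μM. Tm was taken from first-derivative melting curves and reported as ΔTm.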

[12] = system: Severe acute respiratory syndrome coronavirus 2; test: Binding affinity to SARS-CoV-2 frameshift element RNA at 150 uM by water ligand observed gradient spectroscopic analysis
Summary of the method: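 WaterLOGSY NMR of 150 μM compound, alone and with 5 μM unlabelled FSE RNA. N-methyl-L-valine served as internal non-binding control, and a phase inversion of ligand peaks was read as binding.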

[13] = system: Severe acute respiratory syndrome coronavirus 2; test: Binding affinity to 5'-Cy5-labelled SARS-CoV-2 frameshift element RNA at 10 uM by microarray-based fluorescence analysis
MCF7 [14] = test: Inhibition of programmed -1 ribosomal frameshifting in human MCF7 cells harboring pCherryGFP-Inframe-noFSE plasmid assessed as inhibition of GFP expression incubated for 30 mins by fluorescence microscopic analysis; type: functional, cell-based
Summary of the method: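 MCF-7 cells were treated with compound at various concentrations and transfected with an mCherry–FSE–GFP reporter: WT, a stop-codon negative control, or an in-frame no-FSE plasmid. GFP expression was the read-out, compared with a DMSO (0 μM) control. Data are mean ± SD of three independent experiments.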

[15] = Cytotoxicity against human MCF7 cells assessed as cell viability at 50 uM measured after 48 hrs by Cell-titer Glo luminescent assay relative to control; type: toxicity, cell-based; details: read-out: Activity; summary of the method: as §2
[16] = system: Severe acute respiratory syndrome coronavirus 2; test: Binding affinity to SARS-CoV-2 frameshift element RNA assessed as thermal stability by measuring change in melting temperature of RNA at 150 uM by circular dichroism analysis; summary of the method: as §3
[17] = system: Severe acute respiratory syndrome coronavirus 2; test: Binding affinity to SARS-CoV-2 frameshift element RNA assessed as thermal stability by measuring change in melting temperature of RNA at 500 uM by circular dichroism analysis; summary of the method: as §3
[18] = Binding affinity to 5'-biotin-labelled SARS-CoV-2 frameshift element RNA assessed as dissociation constant by SPR analysis; set-up: species or system Severe acute respiratory syndrome coronavirus 2
Summary of the method: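 5′-Biotin FSE RNA was captured on a streptavidin-coated SPR surface. Compound was injected at 15.6–1000 μM, and KD came from steady-state fitting to a 1:1 Langmuir model. Stoichiometry was estimated from Rmax and the molecular ratio.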

[19] = Binding affinity to 5'-CY5-labelled SARS-CoV-2 frameshift element RNA assessed as dissociation constant by MST analysis; set-up: species or system Severe acute respiratory syndrome coronavirus 2
Summary of the method: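 MST titration of the compound (4.9–500 μM) into 5′-Cy5-labelled FSE RNA. KD was fitted from T-jump values.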

[20] = system: Severe acute respiratory syndrome coronavirus 2; test: Binding affinity to 5'-CY5-labelled SARS-CoV-2 frameshift element RNA at 50 uM by MST analysis

Compound | Activity [1] | Activity [2] | further results
COc1ccc(-c2nc(NCCN3CCOCC3)c3cc(-c4ccc(S(N)(=O)=O)cc4)ccc3n2)cc1 | Active | inactive | –
COc1ccc(-c2nc(NCCN3CCOCC3)c3ccc(-c4cn[nH]c4)cc3n2)cc1 | Active | Active | –
COc1ccc(-c2nc(NCCN3CCOCC3)c3cc(C(F)(F)F)ccc3n2)cc1 | inactive | Active | –
COc1ccccc1-c1nc(NCCN2CCOCC2)c2ccccc2n1 | Active | inactive | –
COc1ccc(-c2nc(NCCN3CCOCC3)c3cc([N+](=O)[O-])ccc3n2)cc1 | inactive | inactive | –
COc1ccc(-c2nc(NCCN3CCOCC3)c3ccc(-c4ccc(S(N)(=O)=O)cc4)cc3n2)cc1 | inactive | inactive | –
CC#CCOc1ccc(-c2nc(NCCN3CCOCC3)c3ccccc3n2)cc1 | inactive | inactive | –
CCNCC1CCN(c2c(F)cc3c(=O)c(C(=O)O)cn(CC)c3c2F)C1 (stereo not drawn) [MERAFLOXACIN] | – | Active | Ratio (Reticulocyte [3]): 0.21; Activity (Reticulocyte [4]): 41%; Activity (MCF7 [5]): Non-Toxic; Ratio (Reticulocyte [6]): 0.59; Ratio (Reticulocyte [7]): 0.9; Activity (Reticulocyte [8]): 79%; inhibition (Reticulocyte [9]): 30%; Ratio (Reticulocyte [10]): 0.7; ΔTm [11]: -3.7 °C
COc1ccc(-c2nc(NCCS(=O)(=O)N3CCOCC3)c3ccccc3n2)cc1 | Active | inactive | –
CCN(CCN1CCOCC1)c1nc(-c2ccc(OC)cc2)nc2ccccc12 | Active | inactive | –
COc1ccc(-c2nc(NCCN3CCOCC3)c3ccccc3n2)cc1 | Active | Active | Activity [12]: Active; Activity [13]: Active; Ratio (Reticulocyte [3]): 0.99; inhibition (MCF7 [14]): inactive; viability at 48 h, 50 µM [15]: 91.6%; Ratio (Reticulocyte [6]): 1.21; ΔTm [16]: -2.5 °C; Ratio (Reticulocyte [7]): 1.35; Ratio (Reticulocyte [10]): 0.77; ΔTm [17]: -4.5 °C; Kd [18]: 147 µM; Kd [19]: 139 µM
O=[N+]([O-])c1ccc(-c2nc(NCCN3CCOCC3)c3ccccc3n2)cc1 | inactive | inactive | –
COc1ccc(-c2nc(NCCN3CCOCC3)c3ccc([N+](=O)[O-])cc3n2)cc1 | inactive | inactive | –
COc1ccc(-c2nc(NCCN3CCOCC3)c3ccc(C(F)(F)F)cc3n2)cc1 | inactive | Active | –
COc1ccc(-c2nc(NCCN3CCN(C)CC3)c3ccccc3n2)cc1 | Active | Active | –
COc1ccc(-c2nc(NCCN3CCOCC3)c3c(OC)cccc3n2)cc1 | Active | inactive | –
COc1ccc(-c2nc(NCCN3CCOCC3)c3cc(-c4ccc(N5CCOCC5)c(C)c4)ccc3n2)cc1 | Active | inactive | –
COc1ccc(-c2nc(NCCN3CCOCC3)c3cc(OC)ccc3n2)cc1 | Active | Active | Ratio (Reticulocyte [3]): 0.98; viability at 48 h, 50 µM [15]: 95.6%; Ratio (Reticulocyte [6]): 1.13; Ratio (Reticulocyte [7]): 0.98; Ratio (Reticulocyte [10]): 0.82; Kd [18]: 60 µM
COc1ccc(-c2nc(NCCN3CCOCC3)c3cc(OC)c(OC)cc3n2)cc1 | Active | Active | –
COc1ccc(-c2nc(NCCN3CCOCC3)c3cccc(OC)c3n2)cc1 | Active | inactive | –
FC(F)(F)c1ccc(-c2nc(NCCN3CCOCC3)c3ccccc3n2)cc1 | Active | inactive | –
COc1ccc(-c2nc(NCCN3CCOCC3)c3ccc(OC)cc3n2)cc1 | Active | Active | –
CCOC(=O)c1cccc(Nc2nc(-c3cccnc3)nc3ccccc23)c1 | – | – | Activity [12]: inactive; Activity [20]: inactive
CCOC(=O)c1ccccc1NC(=O)N1CCCN(Cc2csc(C)n2)CC1 | – | Active | Ratio (Reticulocyte [3]): 1.02; Ratio (Reticulocyte [6]): 1.13; Ratio (Reticulocyte [7]): 1.01; Ratio (Reticulocyte [10]): 0.96; ΔTm [11]: 2.2 °C
COc1ccc(F)cc1COc1ccc(-c2nc(NCCN3CCOCC3)c3ccccc3n2)cc1 | inactive | inactive | –
COc1ccc(-c2nc(NCCN3CCOCC3)c3cc(-c4cn[nH]c4)ccc3n2)cc1 | Active | inactive | –
COc1cccc(-c2nc(NCCN3CCOCC3)c3ccccc3n2)c1 | inactive | inactive | –
COc1ccc(-c2nc(NCCCN3CCC(N4CCCCC4)CC3)c3ccccc3n2)cc1 | – | – | Activity [12]: inactive; Activity [20]: inactive
COc1ccc(-c2nc(N3CC(N4CCOCC4)C3)c3ccccc3n2)cc1 | Active | inactive | –
